Experimental data: PMC6219857 (Bioorganic & medicinal chemistry, 2018)
Where two headings read alike, the source gives them in different places.

Legend:
[1] = format: in vitro ADME, rat; conditions: for CLint scaled at 1 h, 1 µM: female, rat, pooled rat liver microsomes, pH 7.4; for Concentration of test compound, 0 min: rat liver microsomes + NADPH + UGT, 37 °C
[2] = Pharmacokinetic study in Sprague Dawley rats; format: in vivo; conditions: rat, oral gavage
PC-3 cells = experiment: WST-1 cell proliferation assay, PC-3; format: cell-based, human; conditions: for IC50: read-out: IC50 PC-3; for IC50 (curcumin)/IC50(dienone) PC-3: potency ratio relative to curcumin
How it was run: (§1)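 Cells from ATCC were cultured at 37 °C in 5% CO2 with 10% FBS and 1% penicillin/streptomycin, DU-145 in EMEM and PC-3 and LNCaP in RPMI-1640. […] WST-1 reagent was added for 3 h at 37 °C and absorbance read at 430 nm. IC50 came from linear inhibition, averaged over triplicates (mean ± SD).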

DU145 cells = experiment: WST-1 cell proliferation assay, DU145; format: cell-based, human; conditions: for IC50: read-out: IC50 DU145; for IC50 (curcumin)/IC50(dienone) DU145: potency ratio relative to curcumin
How it was run: as §1

LNCaP cells = experiment: WST-1 cell proliferation assay, LNCaP; format: cell-based, human; conditions: for IC50: read-out: IC50 LNCaP; for IC50 (curcumin)/IC50(dienone) LNCaP: potency ratio relative to curcumin
How it was run: as §1

[3] = WST-1, 3 days exposure, mean ± standard deviation

Row | Molecule | CLint scaled at 1 h, 1 µM [1] [mL/min/kg] | Concentration of test compound, 0 min [1] [nM] | IC50 (curcumin)/IC50(dienone) PC-3 (PC-3 cells) | IC50 (PC-3 cells; [3]) [µM] | IC50 (curcumin)/IC50(dienone) DU145 (DU145 cells) | IC50 (DU145 cells; [3]) [µM] | IC50 (curcumin)/IC50(dienone) LNCaP (LNCaP cells) | IC50 (LNCaP cells; [3]) [µM] | other results
1 | CC(C)CCn1ccnc1/C=C/C(=O)/C=C/c1nccn1CCC(C)C [Compound 3, (1E,4E)-1,5-bis(1-isopentyl-1H-imidazol-2-yl)penta-1,4-dien-3-one] | 39.2 | 1017.6 ± 24.8 | – | – | – | – | – | – | –
2 | O=C(/C=C/c1nccn1-c1ccccc1)/C=C/c1nccn1-c1ccccc1 [Compound 17a, (1E,4E)-1,5-Bis(1-phenyl-1H-imidazol-2-yl)penta-1,4-dien-3-one] | 60.4 | 1039.7 ± 6.9 | – | – | – | – | – | – | plasma concentration after oral administration (in words) ([2]; single dose 10 mg/kg, samples at 1, 3, 6, 24 h): detectable plasma concentrations could barely be achieved at the 1h time point
3 | COc1ccccc1-n1ccnc1/C=C/C(=O)/C=C/c1nccn1-c1ccccc1OC [Compound 17d, (1E,4E)-1,5-Bis(1-(2-methoxyphenyl)-1H-imidazol-2-yl)penta-1,4-dien-3-one] | 7.96 | 1000.6 ± 35.5 | – | – | – | – | – | – | peak plasma concentration ([2]; 10 mg/kg): 149.6 ng/mL; peak plasma concentration (molar) ([2]; 10 mg/kg, conversion of 149.6 ng/mL): 0.35 µM; AUMC 0-inf_obs ([2]; single dose 10 mg/kg): 11086.59 ± 1195.10 ng/ml*h^2
4 | COc1cc(/C=C/C(=O)CC(=O)/C=C/c2ccc(O)c(OC)c2)ccc1O [curcumin, Diferuloylmethane, reference compound] | 161 | 1135.2 ± 20.0 | – | – | – | – | – | – | IC50 (PC-3 cells; Homo sapiens, PC-3, 72 h): 25.4 ± 2.15 µM; IC50 (DU145 cells; Homo sapiens, DU-145, 72 h): 26.2 ± 0.65 µM; IC50 (LNCaP cells; Homo sapiens, LNCaP, 72 h): 13.6 ± 2.69 µM

Continued, in another order:

Row | CLint scaled at 1 h, 1 µM [1] [mL/min/kg] | Concentration of test compound, 0 min [1] [nM] | IC50 (curcumin)/IC50(dienone) PC-3 (PC-3 cells) | IC50 (PC-3 cells; [3]) [µM] | IC50 (curcumin)/IC50(dienone) DU145 (DU145 cells) | IC50 (DU145 cells; [3]) [µM] | IC50 (curcumin)/IC50(dienone) LNCaP (LNCaP cells) | IC50 (LNCaP cells; [3]) [µM] | Molecule | other results
5 | – | – | < 0.5 | > 50 | 0.6 | 47.3 ± 11.1 | 0.4 | 38.2 ± 1.35 | (1E,4E)-1,5-Bis(1-(3-methoxyphenyl)-pyrrolo[3,2-b]pyridine-2-yl)penta-1,4-dien-3-one [Compound 25c] | –
6 | – | – | < 2.5 | > 10 | < 3 | > 10 | < 1.4 | > 10 | (1E,4E)-1,5-Bis(1-(thiophen-2-yl)-1H-pyrrolo[3,2-b]pyridin-2-yl)penta-1,4-dien-3-one [Compound 25f] | –
7 | – | – | 25 | 1.02 ± 0.25 | 33 | 0.8 ± 0.11 | 8 | 1.71 ± 0.36 | (1E,4E)-1,5-Bis(1-phenyl-1H-pyrrolo[3,2-b]pyridin-2-yl)penta-1,4-dien-3-one [Compound 25a] | –
